# The list is not random: actives were taken first. Their share in the collection is about 4.3%.
# BB579 growth dn – growth inhibitors of yeast BB579 in restrictive medium, primary screen, yeast lifespan-shortening project, S. cerevisiae. OD615, 48 h. hit rate 0.51% among 140,000. inhibition, % at 10 µM. AID 804, 2007;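 active = inhibition above a set limit, 3 SD over the mean compound inhibition, cut at about 44% in these data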
#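 Assay system – yeast BB579 (DeaD) · Dosing – single compound dose of 10 µM, 0.25% DMSO final · Detection – OD615 turbidity measurement · Buffer or medium – CSMM-D restrictive synthetic medium containing dextrose (glucose) · Benchmarks – positive control amphotericin B 10 µg/mL · Incubation – 48 h exposure, 30 °C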
# WT yeast gro inh – growth inhibition of WT strain, primary screen, mitochondrial fusion inhibitor project, WT and mutant strains, chemical genetic; hit rate 2.1% among 190,000; mitochondrial fusion phenotypic screen; inhibition, % at 10 µM; AID 1362, 2008; in the data active = inhibition above about 58%; tested in S. cerevisiae
# Yeast life ext – compounds extending yeast replicative lifespan, primary screen, S. cerevisiae, OD615; hit rate 0.68% among 130,000; S. cerevisiae growth with nicotinamide; deaD strain in restrictive glucose medium; inhibition of the nicotinamide effect, % at 10 µM;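 active = inhibition above a set limit, placed 3 SD over the median of all compounds, cut at about 26% in these data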;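 also: 0% = nicotinamide-treated wells and 100% = cells grown without nicotinamide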
#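 Material: Modified budding yeast, DeaD strain | Medium: Restrictive glucose medium | Probe or stimulus: 1.5 mM nicotinamide | Dosing: Single dose 10 µM compound, 0.25% DMSO | Times: 48 h at 30 °C | Technique: OD615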
# RAM network inh – inhibitors of the yeast RAM network, primary screen, dse1pr::URA3 reporter, 5-FOA selection | S. cerevisiae dse1pr::URA3 reporter, 5-FOA growth OD615, 2 d; analog-sensitive cbk1-as2 kinase mutant strain | inhibition, % at 50 µM | hit rate 1.8% among 190,000 | AID 868, 2007;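 active = inhibition above a set limit, 3 SD over mean compound inhibition, cut at about 8.4% in these data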;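 also: 0% = DMSO-only wells with no growth and 100% = 10 µM 1-NA-PP1 full growth; inhibition rescues growth on 5-FOA so higher OD means more RAM inhibition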
# * marks the source's active call; other numbers are inactive results; nt = no result given.
SMILES,BB579 growth dn,WT yeast gro inh,Yeast life ext,RAM network inh
CN(Cc1ccccc1)C(=O)CC(c1ccccc1)c1cc(Cl)ccc1O (centres undefined),-11,-11,-13,2
Cc1ccc(Cc2cnc(N3C(=N)SC(C)C3=O)s2)cc1 (centres undefined),nt,70,nt,2
O=C(NCC1CCCO1)/C(=C/c1cn(-c2ccccc2)nc1-c1cccnc1)NC(=O)c1ccccc1 (centres undefined),nt,-12,nt,1
CCCCn1c(SCC(=O)Nc2cc(C)[nH]n2)nc2ccsc2c1=O,-29,2,1,7
CCCCn1c(N2CCC(Cc3ccccc3)CC2)nc2c1c(=O)[nH]c(=O)n2C,-49,68*,-8,1
CN(CC(=O)Nc1ccc(S(=O)(=O)N2CCCC2)cc1)CC(=O)Nc1cccc(F)c1,nt,-31,nt,0
O=C(COc1ccc([N+](=O)[O-])cc1)N(Cc1ccccc1)Cc1ccccc1,-24,31,44,11*
COc1ccc(CCNC(=O)c2nc(-c3cccs3)no2)cc1OC,nt,10,nt,0
CCOc1ccc2c(c1)c(N=Nc1cccc(C(=O)O)c1)c(O)n2C,-48,-20,6,10*
COc1ccccc1-n1cnc2sc(-c3ccccc3)cc2c1=O,5,75*,-25,5
COc1ccc(NC(=O)CSc2nc3sc(C)c(C)c3c(=O)n2Cc2ccco2)cc1,-33,6,-23,4
Cc1cc(Nc2ccccc2)nn1C(=O)c1ccc(Cl)cc1,-39,80*,-13,0
CN(C)c1cc[n+](CC(=O)c2ccc(-c3ccccc3)cc2)cc1,nt,73*,nt,3
Cc1ccc(S(=O)(=O)N/N=C/c2cccc([N+](=O)[O-])c2)cc1,-9,0,-2,0
Cc1ccc(NC2=C/C(=N/S(=O)(=O)c3cccs3)c3ccccc3C2=O)cc1,-45,55,15,5
Cc1ccc(-c2cc3ccccc3nc2N2CCOCC2)cc1,nt,59*,nt,-1
COc1ccccc1-n1cc(CN2CCN(C3CCCCC3)C(CCO)C2)cn1 (centres undefined),nt,-14,nt,0
COc1ccc(Cl)cc1N(CC(=O)NC1CC1)S(=O)(=O)c1ccc(C)c([N+](=O)[O-])c1,nt,-4,nt,3
CCOc1cccc(-c2nnc(SCC(=O)Nc3cc(OC)cc(OC)c3)n2N)c1,-51,13,-11,1
CCN(CC)CCCNC(=O)c1ccc2c(Cl)c3c(nc2c1)CCCC3,nt,-15,nt,1
O=C(CCCc1nc2ccccc2s1)NCc1ccc(F)cc1,11,-2,-4,1
CCOC(=O)c1oc2cccc(OCC(O)CNC(C)C)c2c1C (centres undefined),2,69*,-28,1
Cn1c(Sc2ccc(Br)cc2)c(C=O)c2ccccc21,-31,0,-7,10*
COCC(=O)OCC(=O)Nc1ccccc1-c1ccccc1,nt,-9,nt,0
NNC(=O)c1cccc(COc2ccc(Br)cc2)c1,78*,73*,-8,0
SMILES,BB579 growth dn,WT yeast gro inh,Yeast life ext,RAM network inh
CC(C)c1ccc(C2=C(O)c3ccccc3C(=O)C2=O)cc1,5,-4,46*,1
Cc1cc(N2CCC(C(=O)NC3CC3)CC2)nc(-c2ccccc2)n1,-61,-9,-4,1
Cc1[nH]c2ccccc2c1N=Nc1ccc(F)cc1,nt,68,nt,-1
COc1ccc(/C=C/C(=O)c2ccccc2)cc1Cn1nnc2ccccc21,-23,24,13,4
CC(C)SC1=NC(C)(C)C=C(/C=C/c2ccc(Cl)cc2Cl)N1,-38,77*,-5,-1
COC(=O)c1cccc(NC(=S)NCc2ccc(Cl)cc2)c1,-42,15,-1,2
COn1c(-c2ccc(Cl)cc2)nc2ccc(Cl)cc21,-9,-1,-25,11*
CN=C1NN=C(c2cc(C)n(-c3ccc(Cl)cc3)c2C)CS1,nt,22,nt,1
Cc1onc(-c2c(F)cccc2Cl)c1C(=O)Nc1sc2c(c1C(N)=O)CCC2,-3,67*,-19,4
O=C(NCC(c1cccs1)N1CCOCC1)c1ccccc1NS(=O)(=O)c1cc([N+](=O)[O-])ccc1Cl (centres undefined),-5,5,6,1
CCCCNc1nc(=S)n(-c2ccccc2)c(C)c1C(C)=O,nt,4,nt,1
CC1CCCN(C(=O)CSc2nnc(-c3cccnc3)n2C2CCCCC2)C1 (centres undefined),-41,65*,-12,0
CCc1ccc(C2C(C(=O)O)c3ccccc3C(=O)N2C)cc1 (centres undefined),-37,-18,-2,2

# From PubChem BioAssay
